Our source for the EC50 and Activity values is ChEMBL document CHEMBL4725470, “Synthesis and Biological Evaluation of Pyrroloindolines as Positive Allosteric Modulators of the α1β2γ2 GABA Receptor” (ACS Med Chem Lett, 2020).

SMILES strings stand for the structures. The source made the active and inactive calls. The calls are words filed in the database; no cut-off is given here.

As a reminder, the EC50 is the concentration giving half of the maximal effect.

Experiment [1] has as its target T1, GABA-A receptor; alpha-1/beta-2/gamma-2 (Homo sapiens, UniProt P14867+P18507+P47870).
T1 sequence (P14867 whole entry): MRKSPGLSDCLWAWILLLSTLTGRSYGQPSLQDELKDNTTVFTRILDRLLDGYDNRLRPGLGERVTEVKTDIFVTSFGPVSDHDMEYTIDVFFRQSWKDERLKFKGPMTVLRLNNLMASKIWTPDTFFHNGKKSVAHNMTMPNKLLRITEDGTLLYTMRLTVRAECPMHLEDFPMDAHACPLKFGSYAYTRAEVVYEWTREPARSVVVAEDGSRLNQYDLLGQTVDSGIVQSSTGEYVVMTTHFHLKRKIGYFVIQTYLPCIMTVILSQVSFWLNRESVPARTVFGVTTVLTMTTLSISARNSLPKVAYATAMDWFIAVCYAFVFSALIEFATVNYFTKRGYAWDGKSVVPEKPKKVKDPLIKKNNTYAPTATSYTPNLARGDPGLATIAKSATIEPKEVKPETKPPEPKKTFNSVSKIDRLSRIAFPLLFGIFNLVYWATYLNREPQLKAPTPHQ
T1 sequence (P47870 whole entry): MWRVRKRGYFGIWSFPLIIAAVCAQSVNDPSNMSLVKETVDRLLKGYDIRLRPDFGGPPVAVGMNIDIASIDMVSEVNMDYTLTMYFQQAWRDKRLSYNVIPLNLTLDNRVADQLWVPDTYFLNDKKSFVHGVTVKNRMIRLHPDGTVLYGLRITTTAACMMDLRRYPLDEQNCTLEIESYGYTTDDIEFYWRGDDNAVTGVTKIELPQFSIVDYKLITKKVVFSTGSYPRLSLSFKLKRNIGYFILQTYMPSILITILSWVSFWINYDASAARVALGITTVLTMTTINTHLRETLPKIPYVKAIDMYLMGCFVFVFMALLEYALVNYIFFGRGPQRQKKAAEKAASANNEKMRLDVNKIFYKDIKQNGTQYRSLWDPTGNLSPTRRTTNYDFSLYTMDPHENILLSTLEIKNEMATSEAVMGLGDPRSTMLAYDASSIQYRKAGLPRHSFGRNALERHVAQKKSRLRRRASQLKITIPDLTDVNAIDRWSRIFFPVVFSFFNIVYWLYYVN
T1 sequence (P18507 whole entry): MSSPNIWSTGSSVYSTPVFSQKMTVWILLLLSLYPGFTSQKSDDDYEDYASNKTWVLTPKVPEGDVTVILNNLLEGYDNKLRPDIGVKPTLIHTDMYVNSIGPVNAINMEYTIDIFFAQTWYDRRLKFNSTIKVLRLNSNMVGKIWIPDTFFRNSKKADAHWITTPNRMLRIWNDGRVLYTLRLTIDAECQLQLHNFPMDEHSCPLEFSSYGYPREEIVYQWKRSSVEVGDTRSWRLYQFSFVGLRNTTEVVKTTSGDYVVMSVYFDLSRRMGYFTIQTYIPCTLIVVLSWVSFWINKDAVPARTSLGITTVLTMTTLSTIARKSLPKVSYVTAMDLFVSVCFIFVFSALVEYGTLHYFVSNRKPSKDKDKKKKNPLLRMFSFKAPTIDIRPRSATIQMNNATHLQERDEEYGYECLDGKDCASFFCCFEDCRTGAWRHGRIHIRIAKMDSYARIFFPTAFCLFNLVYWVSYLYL
Kind of experiment: Positive allosteric modulator activity at human alpha1beta2Sgamma2S GABA-A receptor expressed in Xenopus laevis oocytes in presence of EC5 GABA by two electrode voltage-clamp assay. Type of experiment: cell-based, Oocyte. The method in brief: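 Modulator dose–response with each concentration coapplied with GABA EC5. The peak current at GABA EC5 alone was subtracted from all responses, and the EC50 was taken from the fitted curve.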
Background: In two-electrode clamp one electrode senses voltage and the other passes current.

In experiment [2] the target is GABA-A receptor; GABA-A site (alpha1/beta2 interface) (Homo sapiens) (UniProt P14867+P47870). The experiment in a line: Positive allosteric modulator activity at human alpha1beta2S GABA-A receptor expressed in Xenopus laevis oocytes assessed as potentiation of EC50 GABA response at 40 uM by two electrode voltage-clamp assay relative to control. Type of experiment: cell-based. The conditions noted are these: Oocyte. An outline of the steps: (§1)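 Two-electrode voltage clamp in oocytes. Three GABA EC50 applications set the baseline. The test ligand alone is then given at 40 μM, followed after a 30 s incubation by GABA EC50 plus 40 μM ligand. Two further GABA EC50 doses check receptor function after modulation. Result is the percent change relative to the GABA-only baseline.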

Experiment [3] addresses T2, GABA-A receptor; alpha-1/beta-2/gamma-2 (Homo sapiens) (UniProt P14867+P47870+P18507). Kind of experiment: Positive allosteric modulator activity at human alpha1beta2Sgamma2S GABA-A receptor expressed in Xenopus laevis oocytes assessed as potentiation of EC50 GABA response at 40 uM by two electrode voltage-clamp assay relative to control. Type of experiment: cell-based. The conditions noted are these: Oocyte. An outline of the steps:
as §1

Experiment [4] concerns the target T2, GABA-A receptor; alpha-1/beta-2/gamma-2 (Homo sapiens). The experiment in a line: Positive allosteric modulator activity at human alpha1beta2Sgamma2S GABA-A receptor expressed in Xenopus laevis oocytes assessed as potentiation of EC10 GABA response by two electrode voltage-clamp assay relative to control. Type of experiment: cell-based. The conditions noted are these: Oocyte. An outline of the steps: (§2)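 Same sequence as the EC50 potentiation protocol: baseline GABA doses, ligand alone, 30 s incubation, then coapplication, then two GABA check doses. Here 40 μM PAM is coapplied with an EC10–15 GABA dose. The EC10–15 for each mutant receptor was verified from full GABA dose–response curves.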

For experiment [5] the target is unchanged. Kind of experiment: Positive allosteric modulator activity at human alpha1beta2Sgamma2S GABA-A receptor expressed in Xenopus laevis oocytes in presence of EC50 GABA by two electrode voltage-clamp assay. It counts as cell-based. The conditions noted are these: Oocyte, filed as positive allosteric modulator.
Experiment [6] relates to Oocyte. Kind of experiment: Positive allosteric modulator activity at human GABA-A receptor alpha1beta2Sgamma2S H129R mutant expressed in Xenopus laevis oocytes assessed as potentiation of EC10 GABA response by two electrode voltage-clamp assay relative to control. It counts as cell-based. The conditions noted are these: filed as positive allosteric modulator. The method in brief:
as §2

Experiment [7] has as its system Oocyte. The experiment in a line: Positive allosteric modulator activity at human GABA-A receptor alpha1beta2Sgamma2S S297I/N289I/S319I triple mutant expressed in Xenopus laevis oocytes assessed as potentiation of EC10 GABA response by two electrode voltage-clamp assay relative to control. It counts as cell-based. An outline of the steps: as §2
Experiment [8] has as its system Oocyte. Kind of experiment: Positive allosteric modulator activity at human GABA-A receptor alpha1beta2Sgamma2S Y209Q mutant expressed in Xenopus laevis oocytes assessed as potentiation of EC10 GABA response by two electrode voltage-clamp assay relative to control. It counts as cell-based. The conditions noted are these: filed as positive allosteric modulator. An outline of the steps:
as §2

For experiment [9], the system named is Oocyte. The experiment in a line: Positive allosteric modulator activity at human GABA-A receptor alpha1beta2Sgamma2S Q88C mutant expressed in Xenopus laevis oocytes assessed as potentiation of EC10 GABA response by two electrode voltage-clamp assay relative to control. It counts as cell-based. Conditions: filed as positive allosteric modulator. An outline of the steps:
as §2

The target in experiment [10] is T2, GABA-A receptor; alpha-1/beta-2/gamma-2 (Homo sapiens). The experiment in a line: Agonist activity at human alpha1beta2Sgamma2S GABA-A receptor expressed in Xenopus laevis oocytes by two electrode voltage-clamp assay. Type of experiment: cell-based. The conditions noted are these: Oocyte, filed as agonist. The method in brief: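 Test ligand applied alone at 40 μM to oocytes expressing human α1β2γ2 receptors. Current read by two-electrode voltage clamp and compared with GABA EC50 responses recorded in the same sequence.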

The nature of experiment [11]: Positive allosteric modulator activity at rat alpha1beta2gamma2L GABA-A receptor expressed in Xenopus laevis oocytes in presence of EC2-5 GABA by two-electrode voltage clamp assay. Type of experiment: cell-based. The conditions noted are these: Oocyte.
Where [12] appears, read: filed as positive allosteric modulator.

Take `CN1CC[C@]2(O)c3ccccc3N(C)[C@]12c1ccccc1` [listing 1 of 2 here]: in experiment [1], the 50% effective concentration (EC50) is 110000 nM. In the case of `CN1CC[C@@]2(O)c3ccccc3N(C)[C@@]12c1ccccc1`, the Activity in experiment [2] was determined as 9.2%. Take `CN1CC[C@]2(O)c3ccccc3N(C)[C@]12c1ccccc1` [listing 2 of 2 here]: the Activity in experiment [2] is 17%; in experiment [3], 16%; in experiment [4] (setting [12]) it was 125%.

In the case of `CN1CC[C@]2(F)c3ccccc3N(C)[C@]12c1ccccc1`, the Activity in experiment [4] (setting [12]) stood at 100%. Take `CN1CC[C@]2(O)c3ccccc3N(C)[C@]12c1ccc(Br)cc1`: in experiment [4] (setting [12]), the Activity came to 98%. In the case of `CN1CC[C@]2(O)c3ccccc3N(C)[C@]12c1ccccc1` (racemic), the Activity was found to be 28% in experiment [2], 17% in experiment [3], 1% in the experiment on Oocyte [7] and 62% in experiment [4] (setting [12]). Also, the outcome (in experiment [5]; in the experiment on Oocyte [6]; with Oocyte [8]; in the experiment with Oocyte [9]) was Active. In the case of `CO[C@]12CCN(C)[C@@]1(c1ccccc1)N(C)c1ccccc12`, the Activity in experiment [4] turned out to be 21%. `CN1CC[C@@]2(O)c3ccccc3N(C)[C@@]12c1ccc(Br)cc1`: the Activity in experiment [4] (setting [12]) was determined as 155%.

Turning to `COc1ccc2c(c1)[C@@]1(O)CCN(C)[C@@]1(c1ccccc1)N2C`, the Activity in [4] came out at 17%. Regarding `CN1CC[C@@]2(O)c3cc(N4CCOCC4)ccc3N(C)[C@@]12c1ccccc1`, the Activity in [4] is -4.8%.

As to `CN1CC[C@]2(O)c3cc(C(F)(F)F)ccc3N(C)[C@]12c1ccccc1`, in [4] (setting [12]), the Activity stood at 108%. For the molecule `COc1ccc([C@@]23N(C)CC[C@]2(O)c2ccccc2N3C)cc1` (racemic), the result in experiment [4] was inactive. For `CN1CC[C@]2(O)c3cc(I)ccc3N(C)[C@]12c1ccccc1`, in experiment [10], the outcome was Active. Besides, the Activity in experiment [4] (setting [12]) stood at 231%. Take `Cc1ccc(-c2nc3ccc(C)cn3c2CC(=O)N(C)C)cc1` [ZOLPIDEM]: the EC50 in experiment [11] is 340 nM. On to `CCN(CC)CCN1C(=O)CN=C(c2ccccc2F)c2cc(Cl)ccc21` [FLURAZEPAM], for which, in [11], the EC50 was found to be 270 nM. Consider `CN1CC[C@]2(O)c3cc(Br)ccc3N(C)[C@]12c1ccccc1`, for which the result in experiment [10] was Active. Moreover, in experiment [4] (setting [12]), the Activity is 213%.

`CN1c2ccccc2[C@@]2(O)CCN(C(=O)OCc3ccccc3)[C@@]12c1ccccc1`: in experiment [4], the Activity stood at 9.6%.

Consider `CN1c2ccccc2[C@@]2(O)CCN[C@@]12c1ccccc1`, for which the Activity in [4] (setting [12]) worked out at 41%.
